In ChEMBL document CHEMBL1147186, “Dibenzothiazoles as novel amyloid-imaging agents” (Bioorg Med Chem, 2007) one finds Ki, logP and Drug uptake data, which are given here for ten molecules.

Data set [1] addresses Amyloid-beta precursor protein (Homo sapiens, UniProt P05067). Kind of data set: Displacement of [3H]PIB from beta amyloid in brain homogenate from Alzheimer's patient. The class given is tissue-based. The procedure, abridged:
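Competition binding against [3H]PIB (0.05 nM final) in postmortem AD gray-matter homogenate prepared in PBS pH 7.4. Inhibitors at 10^-5 to 10^-12 mol/L (PBS, under 1% DMSO), incubated 37 °C for 1 h. Bound radioligand was collected by GF/B vacuum filtration, washed three times with PBS and scintillation-counted. Nonspecific binding was defined with 10 µM PIB. Ki was obtained by nonlinear regression.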
(In general: Loss of bound radioactivity is the signal in a displacement assay; it reports binding, not function.)

Data set [2] is described as follows: Partition coefficient, log P of the compound. The class given is physicochemical. The note with it: octanol/water. An outline of the steps: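 Shake-flask logP using the [125I] radioligand (RCP >98%) in n-octanol and 0.1 M phosphate buffer pH 7.4. Mixture vortexed 3 min at room temperature and centrifuged 3500 rpm for 5 min. Both phases were weighed and counted; logP is log of the cpm/g octanol to cpm/g buffer ratio. The octanol phase was repartitioned until values were consistent; done in triplicate.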

Data set [3] relates to Brain. Briefly: Biodistribution in Swiss-Webster mouse brain at 0.185 MBq, iv after 2 mins. The class given is ADME, organism-based. The note with it: in vivo. The procedure, abridged:
(§1)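 Radioiodinated tracer in saline/ethylene glycol/ethanol/HCl vehicle, single tail-vein injection under anesthesia into 2-month-old Swiss-Webster mice (n = 3 per time point). Animals killed by heart puncture at 2, 30 and 60 min; brain removed, weighed and gamma-counted. Uptake expressed as % injected dose per gram.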

Data set [4] deals with Brain. Kind of data set: Biodistribution in Swiss-Webster mouse brain at 0.185 MBq, iv after 30 mins. The class given is ADME, organism-based. The conditions noted are these: in vivo, 0.5 h. The procedure, abridged:
as §1

The subject of data set [5] is Brain. Briefly: Biodistribution in Swiss-Webster mouse brain at 0.185 MBq, iv after 60 mins. The class given is ADME, organism-based. The conditions noted are these: in vivo, 1 h. An outline of the steps:
as §1

Chain of Amyloid-beta precursor protein (P05067 whole entry): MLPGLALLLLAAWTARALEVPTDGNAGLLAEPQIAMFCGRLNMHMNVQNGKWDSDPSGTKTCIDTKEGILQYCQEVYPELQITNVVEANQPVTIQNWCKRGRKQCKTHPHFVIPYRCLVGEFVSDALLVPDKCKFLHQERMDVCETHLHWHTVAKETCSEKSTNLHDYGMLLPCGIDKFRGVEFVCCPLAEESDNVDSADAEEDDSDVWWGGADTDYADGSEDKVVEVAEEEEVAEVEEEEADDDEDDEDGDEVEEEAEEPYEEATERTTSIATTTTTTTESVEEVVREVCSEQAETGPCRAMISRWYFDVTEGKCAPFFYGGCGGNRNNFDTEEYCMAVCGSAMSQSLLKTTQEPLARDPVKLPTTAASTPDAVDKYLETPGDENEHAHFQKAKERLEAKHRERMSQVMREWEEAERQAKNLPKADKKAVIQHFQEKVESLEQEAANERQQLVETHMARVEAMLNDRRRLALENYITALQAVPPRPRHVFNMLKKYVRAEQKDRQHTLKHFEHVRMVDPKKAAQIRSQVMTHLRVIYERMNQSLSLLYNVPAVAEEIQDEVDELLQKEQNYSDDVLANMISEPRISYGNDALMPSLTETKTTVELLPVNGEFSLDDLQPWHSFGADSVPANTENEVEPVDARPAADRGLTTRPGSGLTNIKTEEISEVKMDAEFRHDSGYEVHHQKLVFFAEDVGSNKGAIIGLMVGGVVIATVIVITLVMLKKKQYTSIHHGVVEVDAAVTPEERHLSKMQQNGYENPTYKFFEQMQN

Usually Ki stands for a measure of affinity in units of concentration, obtained from inhibition or displacement. High values mean a looser hold on the target, low ones a stronger hold on the target. The molecule `Nc1ccc(-c2nc3ccc(-c4nc5ccc(F)cc5s4)cc3s2)cc1` showed a Ki in data set [1] of 36 nM.

`CNc1ccc(-c2nc3ccc(-c4nc5ccc(Cl)cc5s4)cc3s2)cc1` showed a Ki in data set [1] of 6.8 nM.

In the case of `CN(C)c1ccc(-c2nc3ccc(-c4nc5ccc(F)cc5s4)cc3s2)cc1`, in data set [1], the Ki was 23 nM.

The term logP denotes the decadic logarithm of the partition coefficient of the neutral form, usually between octanol and water. Read a low logP as a more hydrophilic compound. In data set [1], `Nc1ccc(-c2nc3ccc(-c4nc5ccccc5s4)cc3s2)cc1I` displayed a Ki of 21 nM. Moreover, the logP in data set [2] is 2.7.

In data set [2], `Nc1ccc(-c2nc3ccc(-c4nc5ccccc5s4)cc3s2)cc1[125I]` had a logP of 2.7. Moreover, the figures for the Drug uptake with Brain [3], in the data set on Brain [4] and in the data set on Brain [5] were 3.71 % ID/g, 0.78 % ID/g and 0.43 % ID/g, respectively.

In turn, `Nc1ccc(-c2nc3ccc(-c4nc5ccccc5s4)cc3s2)cc1` showed an inhibitory constant (Ki) in data set [1] of 25 nM.

As for `Nc1ccc(-c2nc3ccc(-c4nc5ccc(Cl)cc5s4)cc3s2)cc1`, in data set [1], the Ki is 34 nM.

Molecule `CNc1ccc(-c2nc3ccc(-c4nc5ccccc5s4)cc3s2)cc1` returned an inhibition constant (Ki) in data set [1] of 22 nM.

As to `CNc1ccc(-c2nc3ccc(-c4nc5ccc(F)cc5s4)cc3s2)cc1`, in data set [1], the Ki amounted to 27 nM.

For the molecule `COc1ccc2nc(-c3ccc4nc(-c5ccc(N)cc5)sc4c3)sc2c1`, in data set [1], the affinity, expressed as Ki, was 25 nM.
